Values joined by “and” are separate entries in the source; they are usually repeats but may differ in a detail not shown here. Equal values may be shown once.
Test system: U2OS
Experiment: Multiplex assay against U2OS
Type: toxicity, cell-based
Details: human
Summary of the method: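 Four dyes were applied at seeding to live cells: Hoechst33342, BioTracker Green Microtubule Cytoskeleton Dye, MitoTracker Red and Annexin V Alexa Fluor 680. Imaging after compound addition used a CQ1 microscope at 37°C and 5% CO2. CellPathfinder machine-learning gating then sorted cells into Hoechst high-intensity objects or normal cells, normal cells into healthy, pyknosed or fragmented nuclei, and pyknosed cells into mitotic or apoptotic, with tubulin, mitochondrial-mass and membrane-permeability phenotypes given as per cents of healthy-nucleus cells.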

[1] = 12 h, 10 µM, compound concentration 10 uM, replicate 1
[2] = 12 h, 10 µM, compound concentration 10 uM, replicate 2
[3] = 24 h, 10 µM, compound concentration 10 uM, replicate 1
[4] = 24 h, 10 µM, compound concentration 10 uM, replicate 2
[5] = 12 h, 1 µM, compound concentration 1 uM, replicate 1
[6] = 12 h, 1 µM, compound concentration 1 uM, replicate 2
[7] = 24 h, 1 µM, compound concentration 1 uM, replicate 1
[8] = 24 h, 1 µM, compound concentration 1 uM, replicate 2
[9] = 48 h, 1 µM, compound concentration 1 uM, replicate 1
[10] = 48 h, 1 µM, compound concentration 1 uM, replicate 2
[11] = 48 h, 10 µM, compound concentration 10 uM, replicate 1
[12] = 48 h, 10 µM, compound concentration 10 uM, replicate 2

Cn1nc(C(=O)NCc2ccc(C(=O)O)cc2)cc1-c1ccc2[nH]ccc2c1 [BI 4395]
Population Apoptotic (%) [1]: 42%
Population Fragmented Nuclei (%) [1]: 4%
Population Healthy Nuclei (%) [1]: 87% and 92%
Population Hoechst High Intensity Objects (%) [1]: 2% and 3%
Population Membrane Permeable-Phenotype (%) [1]: 9% and 4%
Population Mitochondria Different-Phenotype (%) [1]: 17%
Population Mitotic Cells (%) [1]: 57%
Population Normal (%) [1]: 97% and 96%
Population Pyknosed Nuclei (%) [1]: 8%
Population Tubulin-Different-Phenotype (%) [1]: 21% and 16%
Total Cell Count [1]: 177 and 225
Population Fragmented Nuclei (%) [2]: 9% and 7%
Population Healthy Nuclei (%) [2]: 89%
Population Hoechst High Intensity Objects (%) [2]: 11%
Population Membrane Permeable-Phenotype (%) [2]: 8%
Population Mitochondria Different-Phenotype (%) [2]: 35% and 23%
Population Mitotic Cells (%) [2]: 50% and 100%
Population Normal (%) [2]: 88%
Population Pyknosed Nuclei (%) [2]: 2% and 3%
Population Tubulin-Different-Phenotype (%) [2]: 30%
Total Cell Count [2]: 84 and 159
Population Apoptotic (%) [3]: 18% and 33%
Population Fragmented Nuclei (%) [3]: 4% and 1%
Population Healthy Nuclei (%) [3]: 95%
Population Hoechst High Intensity Objects (%) [3]: 1%
Population Membrane Permeable-Phenotype (%) [3]: 6%
Population Mitochondria Different-Phenotype (%) [3]: 18% and 24%
Population Mitotic Cells (%) [3]: 81% and 66%
Population Normal (%) [3]: 98%
Population Pyknosed Nuclei (%) [3]: 6% and 2%
Population Tubulin-Different-Phenotype (%) [3]: 20%
Total Cell Count [3]: 253 and 307
Population Apoptotic (%) [4]: 40% and 60%
Population Fragmented Nuclei (%) [4]: 7% and 5%
Population Healthy Nuclei (%) [4]: 87% and 89%
Population Hoechst High Intensity Objects (%) [4]: 7% and 6%
Population Membrane Permeable-Phenotype (%) [4]: 9% and 8%
Population Mitochondria Different-Phenotype (%) [4]: 15% and 40%
Population Mitotic Cells (%) [4]: 60% and 40%
Population Normal (%) [4]: 92% and 93%
Population Pyknosed Nuclei (%) [4]: 5%
Population Tubulin-Different-Phenotype (%) [4]: 34% and 29%
Total Cell Count [4]: 199 and 102

O=C(Nc1ccc(-c2ccnc(Nc3ccc(N4CCOCC4)cc3)n2)cc1)[C@@H]1CCCN1
Population Apoptotic (%) [5]: 45%
Population Fragmented Nuclei (%) [5]: 11%
Population Healthy Nuclei (%) [5]: 76%
Population Hoechst High Intensity Objects (%) [5]: 3%
Population Membrane Permeable-Phenotype (%) [5]: 6%
Population Mitochondria Different-Phenotype (%) [5]: 10%
Population Mitotic Cells (%) [5]: 55%
Population Normal (%) [5]: 96%
Population Pyknosed Nuclei (%) [5]: 11%
Population Tubulin-Different-Phenotype (%) [5]: 16%
Total Cell Count [5]: 100
Population Apoptotic (%) [6]: 33%
Population Fragmented Nuclei (%) [6]: 13%
Population Hoechst High Intensity Objects (%) [6]: 7%
Population Membrane Permeable-Phenotype (%) [6]: 4%
Population Mitotic Cells (%) [6]: 66%
Population Normal (%) [6]: 92%
Population Pyknosed Nuclei (%) [6]: 10%
Population Tubulin-Different-Phenotype (%) [6]: 10%
Total Cell Count [6]: 65
Population Apoptotic (%) [1]: 62%
Population Fragmented Nuclei (%) [1]: 13%
Population Healthy Nuclei (%) [1]: 66%
Population Hoechst High Intensity Objects (%) [1]: 7%
Population Membrane Permeable-Phenotype (%) [1]: 12%
Population Mitochondria Different-Phenotype (%) [1]: 74%
Population Mitotic Cells (%) [1]: 37%
Population Normal (%) [1]: 92%
Population Pyknosed Nuclei (%) [1]: 20%
Population Tubulin-Different-Phenotype (%) [1]: 97%
Total Cell Count [1]: 176
Population Apoptotic (%) [2]: 77%
Population Fragmented Nuclei (%) [2]: 7%
Population Healthy Nuclei (%) [2]: 77%
Population Hoechst High Intensity Objects (%) [2]: 5%
Population Membrane Permeable-Phenotype (%) [2]: 8%
Population Mitochondria Different-Phenotype (%) [2]: 28%
Population Mitotic Cells (%) [2]: 22%
Population Normal (%) [2]: 94%
Population Pyknosed Nuclei (%) [2]: 14%
Population Tubulin-Different-Phenotype (%) [2]: 44%
Total Cell Count [2]: 65
Population Apoptotic (%) [7]: 41%
Population Fragmented Nuclei (%) [7]: 8%
Population Healthy Nuclei (%) [7]: 76%
Population Hoechst High Intensity Objects (%) [7]: 3%
Population Membrane Permeable-Phenotype (%) [7]: 7%
Population Mitochondria Different-Phenotype (%) [7]: 9%
Population Mitotic Cells (%) [7]: 58%
Population Normal (%) [7]: 96%
Population Pyknosed Nuclei (%) [7]: 15%
Population Tubulin-Different-Phenotype (%) [7]: 10%
Total Cell Count [7]: 90
Population Apoptotic (%) [8]: 60%
Population Fragmented Nuclei (%) [8]: 7%
Population Healthy Nuclei (%) [8]: 85%
Population Hoechst High Intensity Objects (%) [8]: 6%
Population Membrane Permeable-Phenotype (%) [8]: 3%
Population Mitochondria Different-Phenotype (%) [8]: 19%
Population Mitotic Cells (%) [8]: 40%
Population Normal (%) [8]: 93%
Population Pyknosed Nuclei (%) [8]: 7%
Total Cell Count [8]: 63
Population Apoptotic (%) [3]: 60%
Population Fragmented Nuclei (%) [3]: 12%
Population Healthy Nuclei (%) [3]: 65%
Population Hoechst High Intensity Objects (%) [3]: 7%
Population Membrane Permeable-Phenotype (%) [3]: 17%
Population Mitochondria Different-Phenotype (%) [3]: 80%
Population Mitotic Cells (%) [3]: 39%
Population Normal (%) [3]: 92%
Population Pyknosed Nuclei (%) [3]: 21%
Population Tubulin-Different-Phenotype (%) [3]: 97%
Total Cell Count [3]: 198
Population Apoptotic (%) [4]: 58%
Population Fragmented Nuclei (%) [4]: 18%
Population Healthy Nuclei (%) [4]: 64%
Population Hoechst High Intensity Objects (%) [4]: 1%
Population Membrane Permeable-Phenotype (%) [4]: 13%
Population Mitochondria Different-Phenotype (%) [4]: 17%
Population Mitotic Cells (%) [4]: 41%
Population Normal (%) [4]: 98%
Population Pyknosed Nuclei (%) [4]: 17%
Population Tubulin-Different-Phenotype (%) [4]: 22%
Total Cell Count [4]: 72
Population Apoptotic (%) [9]: 36%
Population Fragmented Nuclei (%) [9]: 5%
Population Hoechst High Intensity Objects (%) [9]: 1%
Population Membrane Permeable-Phenotype (%) [9]: 4%
Population Mitochondria Different-Phenotype (%) [9]: 8%
Population Mitotic Cells (%) [9]: 63%
Population Normal (%) [9]: 98%
Population Pyknosed Nuclei (%) [9]: 13%
Population Tubulin-Different-Phenotype (%) [9]: 13%
Total Cell Count [9]: 94
Population Apoptotic (%) [10]: 0%
Population Fragmented Nuclei (%) [10]: 10%
Population Healthy Nuclei (%) [10]: 80%
Population Hoechst High Intensity Objects (%) [10]: 5%
Population Membrane Permeable-Phenotype (%) [10]: 5%
Population Mitochondria Different-Phenotype (%) [10]: 12%
Population Mitotic Cells (%) [10]: 100%
Population Normal (%) [10]: 94%
Population Pyknosed Nuclei (%) [10]: 9%
Population Tubulin-Different-Phenotype (%) [10]: 16%
Total Cell Count [10]: 61
Population Apoptotic (%) [11]: 67%
Population Fragmented Nuclei (%) [11]: 24%
Population Healthy Nuclei (%) [11]: 48%
Population Hoechst High Intensity Objects (%) [11]: 6%
Population Membrane Permeable-Phenotype (%) [11]: 18%
Population Mitochondria Different-Phenotype (%) [11]: 53%
Population Mitotic Cells (%) [11]: 32%
Population Normal (%) [11]: 93%
Population Pyknosed Nuclei (%) [11]: 26%
Population Tubulin-Different-Phenotype (%) [11]: 86%
Total Cell Count [11]: 289
Population Apoptotic (%) [12]: 60%
Population Fragmented Nuclei (%) [12]: 9%
Population Healthy Nuclei (%) [12]: 70%
Population Hoechst High Intensity Objects (%) [12]: 8%
Population Membrane Permeable-Phenotype (%) [12]: 28%
Population Mitochondria Different-Phenotype (%) [12]: 32%
Population Mitotic Cells (%) [12]: 40%
Population Normal (%) [12]: 91%
Population Pyknosed Nuclei (%) [12]: 20%
Population Tubulin-Different-Phenotype (%) [12]: 23%
Total Cell Count [12]: 125

From ChEMBL document CHEMBL4689842, “EUbOPEN Chemogenomics Library wave 1” (2021)
